Here are results for 4 compounds from BindingDB's records for doi:10.1021/jm0003844 (Pfizer, 2001).

This test addresses Human immunodeficiency virus type 1 protease (Human immunodeficiency virus 1, UniProt Q72874). Nature of the test: HIV-1 protease inhibition. A digest of the protocol: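 Affinity-purified HIV-1 protease (1.5 nM final) with 40 µM peptide substrate His-Lys-Ala-Arg-Val-Leu-(p-NO2-Phe)-Glu-Ala-Nle-Ser-NH2 and 1.0% DMSO. Buffer: 80 mM MES, 160 mM NaCl, 1.0 mM DTT, 1.0 mM EDTA, 0.1% PEG 8000, pH 6.2. Incubated 60 min at 37 °C, then quenched with TFA (2% final). Products separated by reverse-phase HPLC and read at 220 nm. Percent control derived from % conversion with vs without inhibitor; IC50 then determined.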

Broadly, the IC50 is the concentration that gives 50% inhibition. A lower IC50 goes with greater potency.

Compound `Cc1cc(SC2C(=O)CC(CCc3cscn3)(C(C)C)OC2=O)c(C(C)(C)C)cc1CO` (centres undefined) [3-(2-tert-Butyl-4-hydroxymethyl-5-methyl-phenylsulfanyl)-4-hydroxy-6-isopropyl-6-(2-thiazol-4-yl-ethyl)-5,6-dihydro-pyran-2-one] showed an IC50 of 1.3 nM.
As to `Cc1cc(SC2C(=O)CC(CCc3ncsc3C)(C(C)C)OC2=O)c(C(C)(C)C)cc1CO` (centres undefined) [3-(2-tert-Butyl-4-hydroxymethyl-5-methyl-phenylsulfanyl)-4-hydroxy-6-isopropyl-6-[2-(5-methyl-thiazol-4-yl)-ethyl]-5,6-dihydro-pyran-2-one], half-maximal inhibition (IC50) was put at 1.3 nM.
Take `Cc1cc(SC2C(=O)CC(CCc3ccsc3CO)(C(C)C)OC2=O)c(C(C)(C)C)cc1CO` (centres undefined) [3-(2-tert-Butyl-4-hydroxymethyl-5-methyl-phenylsulfanyl)-4-hydroxy-6-[2-(2-hydroxymethyl-thiophen-3-yl)-ethyl]-6-isopropyl-5,6-dihydro-pyran-2-one]: the IC50 worked out at 14 nM.
The value for `Cc1cc(SC2C(=O)CC(CCc3nc(C(C)C)cs3)(C(C)C)OC2=O)c(C(C)(C)C)cc1CO` (centres undefined) [3-(2-tert-Butyl-4-hydroxymethyl-5-methyl-phenylsulfanyl)-4-hydroxy-6-isopropyl-6-[2-(4-isopropyl-thiazol-2-yl)-ethyl]-5,6-dihydro-pyran-2-one] was 14 nM.
